B1: Osa-1-4 twister ribozyme (parent)
chain: CCGCCUAACACUGCCAAUGCCGGUCCCAAGCCCGGAUAAAAGUGGAGGGGGCGG

Variants of: B1
Experiment: self-cleavage, relative activity (ratio to wild type); higher = more cleavage; co-transcriptional
Summary of the method: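 A DNA template for a 54-nucleotide Oryza sativa twister ribozyme was synthesised with 97 % wild-type base and 1 % of each other base at the 48 positions downstream of the cleavage site. It was transcribed in vitro for 2 h at 37 °C, allowing co-transcriptional self-cleavage, then reverse-transcribed with a template-switching oligonucleotide, PCR-amplified and deep-sequenced. Cleavage status was scored from reads with or without upstream sequence. Relative activity is fraction cleaved normalised to wild type.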

Variant | self-cleavage
G34A U18C | 0.43
G34A U18A | 0.73
G34A U18G | 0.71
C33G U37G | 0.08
C33G U37A | 0.08
C33G U37C | 0.05
C33G G45C | 0.02
C33G G45U | 0.02
C33G G45A | 0.04
C33U C52U | 0.99
C33U C52A | 0.84
C33U C52G | 0.88
C33U G53C | 0.07
C33U G53A | 0.35
C33U G53U | 0.13
C33U U18C | 0.63
C33U U18G | 0.48
C33U U18A | 0.81
G34U U24C | 0.07
G34U U24A | 0.15
G34U U24G | 0.03
C33U G44U | 0.53
C33U G44A | 0.5
C33U G44C | 0.29

Variant | self-cleavage
G35A G44A | 0.8
G35A G44C | 0.76
G35A G44U | 0.71
C33U G13C | 0.02
C33U G13U | 0.03
C33U G13A | 0.04
G34C G49A | 0.06
G34C G49C | 0.06
G34C G49U | 0.07
C33A U37A | 0.34
C33A U37C | 0.14
C33A U37G | 0.29
C33G U24A | 0.04
C33G U24G | 0.01
C33G U24C | 0.04
C33G U18A | 0.07
C33G U18G | 0.08
C33G U18C | 0.08
C33U U43C | 0.09
C33U U43G | 0.09
C33U U43A | 0.19
G34A U43G | 0.1
G34A U43C | 0.19
G34A U43A | 0.22

Variant | self-cleavage
G34A U37C | 0.89
G34A U37A | 0.88
G34A U37G | 0.88
G34U G42C | 0.08
G34U G42A | 0.13
G34U G42U | 0.07
C33G G23U | 0.03
C33G G23C | 0.03
C33G G23A | 0.05
G35A G47C | 0.11
G35A G47A | 0.27
G35A G47U | 0.18
C33G C52U | 0.05
C33G C52A | 0.08
C33G C52G | 0.26
G34C G51U | 0.06
G34C G51A | 0.1
G34C G51C | 0.06
C33U G49U | 0.08
C33U G49A | 0.08
C33U G49C | 0.07
C33G G44U | 0.05
C33G G44A | 0.05
C33G G44C | 0.05

Variant | self-cleavage
G35A G49A | 0.18
G34A G48C | 0.08
G34A G48A | 0.08
G34A G48U | 0.06
G34U U12C | 0.14
G34U U12G | 0.05
G34U U12A | 0.14
C33U G30U | 0.03
C33U G30A | 0.04
C33U G30C | 0.04
C33U G45C | 0.06
C33U G45A | 0.08
C33U G45U | 0.05
C33G G49U | 0.02
C33G G49C | 0.03
C33G G49A | 0.05
G34A U12C | 0.19
G34A U12G | 0.07
G34A U12A | 0.23
G35A G45A | 0.31
G35A G45C | 0.06
G35A G45U | 0.15
G34C G50A | 0.23
G34C G50U | 0.41

Variant | self-cleavage
G34C G50C | 0.19
G34U G49U | 0.11
G34U G49C | 0.06
G34U G49A | 0.11
C33G G51C | 0.06
C33G G51U | 0.05
C33G G51A | 0.06
C33G G50C | 0.05
C33G G50U | 0.09
C33G G50A | 0.06
G34C G53C | 0.09
G34C G53U | 0.07
G34C G53A | 0.09
G34U G45C | 0.05
G34U G45U | 0.08
G34U G45A | 0.09
G35A G48U | 0.09
G35A G48A | 0.12
G35A G48C | 0.1
C33U G51C | 0.08
C33U G51A | 0.35
C33U G51U | 0.13
G34U G44U | 0.5
G34U G44C | 0.41

Variant | self-cleavage
G34U G44A | 0.55
C33G G48C | 0.03
C33G G48U | 0.02
C33G G48A | 0.02
G34C G54U | 0.25
G34C G54C | 0.16
G34C G54A | 0.15
G34A G45A | 0.15
G34A G45C | 0.06
G34A G45U | 0.09
G34U G47U | 0.1
G34U G47C | 0.05
G34U G47A | 0.09
C33G G22C | 0.62
C33G G22A | 0.16
C33G G22U | 0.87
G34C G47C | 0.05
G34C G47U | 0.06
G34C G47A | 0.07
G34C G42C | 0.09
G34C G42U | 0.04
G34C G42A | 0.09
G34A | 0.86
G34C | 0.71

Variant | self-cleavage
G34U | 0.82
G34U G35U | 0.52
G34U G35C | 0.31
G34U G35A | 0.6
G34A U24C | 0.06
G34A U24A | 0.18
G34A U24G | 0.03
C33G G47A | 0.03
C33G G47U | 0.02
C33G G47C | 0.03
G34U G48C | 0.07
G34U G48A | 0.07
G34U G48U | 0.05
C33G G35U | 0.04
C33G G35C | 0.03
C33G G35A | 0.05
C33U G47U | 0.07
C33U G47A | 0.08
C33U G47C | 0.07
G34C U43G | 0.07
G34C U43A | 0.09
G34C U43C | 0.1
G34A G44U | 0.58
G34A G44C | 0.58

Variant | self-cleavage
G34A G44A | 0.69
C33A G53C | 0.04
C33A G53U | 0.06
C33A G53A | 0.08
G34U G54A | 0.39
G34U G54C | 0.57
G34U G54U | 0.49
C33U U12A | 0.27
C33U U12C | 0.11
C33U U12G | 0.08
C33A G54C | 0.07
C33A G54A | 0.11
C33A G54U | 0.24
C33U G19C | 0.02
C33U G19U | 0.06
C33U G19A | 0.17
C33U G23A | 0.09
C33U G23U | 0.04
C33U G23C | 0.04
C33U G22A | 1.08
C33U G22C | 0.45
C33U G22U | 1
C33U C9A | 0.2
C33U C9U | 0.39

Variant | self-cleavage
C33U C9G | 0.3
G34A G50A | 0.29
G34A G50U | 0.83
G34A G50C | 0.6
C33U U37A | 0.87
C33U U37G | 0.9
C33U U37C | 0.88
C33G U12G | 0.07
C33G U12C | 0.03
C33G U12A | 0.05
G34C G48A | 0.06
G34C G48C | 0.05
G34C G48U | 0.05
C33G G13A | 0.03
C33G G13U | 0.01
C33G G13C | 0.01
C33A G51U | 0.05
C33A G51C | 0.05
C33A G51A | 0.06
C33U G50U | 0.88
C33U G50A | 0.32
C33U G50C | 0.53
C33G G42C | 0.05
C33G G42U | 0.02

Variant | self-cleavage
C33G G42A | 0.05
C33G G53C | 0.03
C33G G53A | 0.08
C33G G53U | 0.04
G34C G45A | 0.05
G34C G45C | 0.06
G34C G45U | 0.06
C33U G42U | 0.07
C33U G42C | 0.08
C33U G42A | 0.14
G34A G49U | 0.1
G34A G49C | 0.07
G34A G49A | 0.13
C33U G48A | 0.07
C33U G48U | 0.04
C33U G48C | 0.05
C33A U43A | 0.08
C33A U43G | 0.08
C33A U43C | 0.06
G34A G53A | 0.49
G34A G53C | 0.05
G34A G53U | 0.13
G34A G35U | 0.8
G34A G35C | 0.29

Variant | self-cleavage
G34A G35A | 0.77
C33G G19U | 0.03
C33G G19C | 0.02
C33G G19A | 0.05
C33U G34A | 0.22
C33U G34C | 0.21
C33U G34U | 0.13
C33G G34A | 0.06
C33G G34C | 0.05
C33G G34U | 0.05
G34C G35U | 0.28
G34C G35A | 0.39
G34C G35C | 0.11
G34A G47C | 0.08
G34A G47A | 0.13
G34A G47U | 0.1
G34A G51A | 0.15
G34A G51U | 0.1
G34A G51C | 0.06
C33G U43C | 0.03
C33G U43A | 0.06
C33G U43G | 0.06
G34U U18G | 0.58
G34U U18A | 0.64

Variant | self-cleavage
G34U U18C | 0.31
G34A G54C | 0.7
G34A G54U | 0.7
G34A G54A | 0.64
C33G G30A | 0.02
C33G G30C | 0.02
C33G G30U | 0.02
G34U U37G | 0.87
G34U U37C | 0.84
G34U U37A | 0.79
G35A G42A | 0.44
G35A G42U | 0.08
G35A G42C | 0.17
G34U U43A | 0.11
G34U U43G | 0.07
G34U U43C | 0.15
G35A | 0.9
C33G C9G | 0.07
C33G C9U | 0.04
C33G C9A | 0.02
C33G | 0.06
C33U | 0.88
C33U G54U | 0.68
C33U G54A | 0.57

Variant | self-cleavage
C33U G54C | 0.61
G34U G51A | 0.1
G34U G51U | 0.06
G34U G51C | 0.05
C33G G54A | 0.08
C33G G54C | 0.03
C33G G54U | 0.1
G34C U24C | 0.06
G34C U24G | 0.02
G34C U24A | 0.07
G34U G50A | 0.26
G34U G50C | 0.39
G34U G50U | 0.73
C33A U24A | 0.05
C33A U24G | 0.02
C33A U24C | 0.05
G34C U18C | 0.36
G34C U18G | 0.15
G34C U18A | 0.43
G34C U37G | 0.66
G34C U37A | 0.6
G34C U37C | 0.65
C33U G35U | 0.11
C33U G35A | 0.49

Variant | self-cleavage
C33U G35C | 0.08
G34C G44C | 0.14
G34C G44A | 0.2
G34C G44U | 0.16
C33A U18C | 0.12
C33A U18G | 0.17
C33A U18A | 0.15
C33A U12G | 0.06
C33A U12C | 0.06
C33A U12A | 0.06
G34A G42U | 0.05
G34A G42C | 0.08
G34A G42A | 0.11
C33U U24A | 0.14
C33U U24C | 0.06
C33U U24G | 0.03
G34U G53U | 0.11
G34U G53A | 0.27
G34U G53C | 0.05
G34C U12G | 0.08
G34C U12C | 0.1
G34C U12A | 0.1

Source: the RNAGym collection of RNA variant scans (doi:10.1002/anie.201605470)
